Measurements: PMC3152797 (Cancer chemotherapy and pharmacology, 2009)
Where two headings read alike, the source gives them in different places.

Assays:
HEL cells = assay: Drug-drug effect on cell survival / cell death; assay type: cell-based, human; details: for Cell death: 48 h
P-STAT3 = assay: Down-regulation of P-STAT3; assay type: cell-based; details: Homo sapiens, HEL, read-out: IC50 for P-STAT3 down-regulation
HSC70 (HSPA8) = assay: HSC70; assay type: cell-based, human; details: HEL cells, Fig. 1b
Procedure, shortened: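 HEL human erythroleukemia cells were washed and resuspended in serum-free RPMI 1640 (1.2 × 10⁷ cells/200 μl). They were electroporated at 250 V and 250 μF (2-mm gap) with 200 nM HSPA1A/B siRNA, a two-mismatch control, or media only. Test compounds were added for the last 6 h of a 48-h incubation. Read-out was western blot with ECL detection, normalized to actin, at least triplicate.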

[1] = background statement, no reference given; cited from earlier work

With `CO[C@H]1/C=C\C=C(/C)C(=O)NC2=CC(=O)C(NCCN(C)C)=C(C[C@@H](C)C[C@H](OC)[C@H](O)[C@@H](C)/C=C(\C)[C@@H]1OC(N)=O)C2=O` [17-DMAG, 17-(dimethyl-aminoethylamino)-17-demethoxygeldanamycin] the Cell death (HEL cells; 50% of the IC50, with HSP70 siRNA added) was 50%, the Cell death (HEL cells; 50% of the IC50, without siRNA) was ~ 10% and the IC50 (P-STAT3; 6 h) was 450 nM. The IC50 (P-STAT3) was 157 nM and the “Effect on HSC70 (HSPA8) expression” value (HSC70 (HSPA8)) was “affected by neither”.

In the case of “control-siRNA: version of HSPA1 siRNA with two mismatches, 5′-CGACCGAGACAAGCGCAAG-3′, used as control (chemistry not given here)”, the “Effect on cell survival” value (HEL cells; HEL cells) is reported as “no effect”.

In the case of `C=CCNC1=C2C[C@@H](C)C[C@H](OC)[C@H](O)[C@@H](C)/C=C(\C)[C@H](OC(N)=O)[C@@H](OC)/C=C\C=C(/C)C(=O)NC(=CC1=O)C2=O` [17-AAG, 17-allylamino-17-demethoxygeldanamycin], the Solubility [1] is listed as “poor solubility”.
